# Most compounds without a hit are left out; they make up all but 2.5% or so of the library.
# SIAE primary: human SIAE inhibitors, primary screen, biochemical, fluorescence polarization, FP-Rh probe, 1536-well HTS; Sialate O-acetylesterase (Homo sapiens), Q9HAT2; SIAE FP-Rh probe binding; inhibition, % at 9.66 µM; 370,000 compounds, 0.69% hits; AID 1053197, 2014;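 active means inhibition above a cutoff: mean of compounds within the control limits plus 3 SD of those, cut at about 17% in these data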
# mABHD4 FP: ABHD4 inhibitors, primary screen, biochemical, fluorescence polarization, mouse. (Lyso)-N-acylphosphatidylethanolamine lipase (Mus musculus), Q8VD66. purified mABHD4, FP-Rh probe fluorescence polarization. inhibition, % at 8.92 µM. 370,000 compounds, 0.54% hits. AID 720543, 2013;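 active means inhibition exceeding the mean over every tested compound plus 3 SD, cut at about 30% in these data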
# Target sequence (Q8VD66 whole entry, looked up): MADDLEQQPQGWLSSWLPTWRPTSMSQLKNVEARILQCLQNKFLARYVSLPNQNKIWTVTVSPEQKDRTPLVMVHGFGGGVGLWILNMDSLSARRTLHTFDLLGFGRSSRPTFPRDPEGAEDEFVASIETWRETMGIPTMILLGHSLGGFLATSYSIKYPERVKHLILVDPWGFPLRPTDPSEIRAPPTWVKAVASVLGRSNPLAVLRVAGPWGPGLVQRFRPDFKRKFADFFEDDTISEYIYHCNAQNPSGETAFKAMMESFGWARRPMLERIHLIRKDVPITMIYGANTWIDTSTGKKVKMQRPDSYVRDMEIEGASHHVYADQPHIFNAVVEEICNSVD
#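 Assay system: Wild-type mouse ABHD4 protein | Medium: HEPES pH 7.0 buffer, 150 mM NaCl, 0.01% Pluronic F-127 | Incubation: Enzyme–compound pre-incubation 45 min, then probe 60 min, both 25 °C | Technique: Fluorescence polarization with parallel and perpendicular emission, 525/598 nm | Evaluation: % inhibition of FP-Rh probe binding versus controls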
# TCR-CD3 inh: inhibitors of human TCR-CD3 interaction, primary screen, biochemical, fluorescence, TAMRA-labeled TCR probe; 360,000 compounds, 0.37% hits; AID 651800, 2012; inhibition, % at 9.4 µM; T-cell receptor (TCR);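 further: recombinant mutant TCR 2C K166C tagged with TAMRA read by polarization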
# HTRA1 inhibitor: HTRA1 serine protease inhibitors, primary screen, biochemical, fluorescence polarization, HTS; Q92743; recombinant HTRA1, FP-rhodamine activity-based probe; inhibition, % at 5.96 µM; 340,000 compounds, 0.5% hits; AID 504803, 2011; in the data active means inhibition above about 36%
# PRMT1 inh: PRMT1 methyltransferase inhibitors, primary screen, biochemical, fluorescence polarization. Protein arginine N-methyltransferase 1 (Homo sapiens), Q99873. recombinant PRMT1, activity-based probe fluorescence polarization. inhibition, % at 2.79 µM. 370,000 compounds, 1.3% hits. AID 652257, 2013;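 active means inhibition above about 21% made by adding two undisclosed values, limit read from the data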
# Target sequence (Q99873 whole entry, looked up): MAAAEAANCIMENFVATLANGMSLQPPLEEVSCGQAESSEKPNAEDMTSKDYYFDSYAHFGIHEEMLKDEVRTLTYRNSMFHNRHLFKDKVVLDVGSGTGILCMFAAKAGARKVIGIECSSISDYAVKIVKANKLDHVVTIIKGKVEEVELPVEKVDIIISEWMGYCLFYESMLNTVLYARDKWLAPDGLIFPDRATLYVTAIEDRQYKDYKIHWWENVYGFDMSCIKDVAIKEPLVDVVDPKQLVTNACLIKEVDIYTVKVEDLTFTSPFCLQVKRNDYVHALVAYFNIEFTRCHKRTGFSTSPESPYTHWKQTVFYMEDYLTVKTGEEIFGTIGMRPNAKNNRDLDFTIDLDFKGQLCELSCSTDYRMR
# BSA TAMRA ctr: compounds interfering with TAMRA-BSA probe, counter-screen for TCR-CD3 interaction inhibitor project, biochemical, fluorescence, TAMRA-labeled BSA; shares compounds with TCR-CD3 inh; TAMRA-labeled BSA probe fluorescence counterscreen; inhibition, % at 9.4 µM; 1,200 compounds, 10% hits; in the data active means inhibition above about 23%
# TCR-CD3 inh conf: TCR-CD3 interaction inhibitors, retest, confirmation, biochemical, fluorescence, TAMRA-labeled TCR probe | shares compounds with TCR-CD3 inh | TAMRA-labeled TCR probe fluorescence binding assay | inhibition, % at 9.4 µM | 1,200 compounds, 48% hits | AID 652036, 2013
# PRMT1 confirm: PRMT1 methyltransferase inhibitors, confirmation, biochemical, fluorescence polarization, triplicate; shares compounds with PRMT1 inh; recombinant His-PRMT1, activity-based probe fluorescence polarization; inhibition, % at 2.79 µM; 3,300 compounds, 42% hits;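 active means mean inhibition across replicates above the hit cutoff derived for the earlier primary screen, cut at about 22% in these data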
# ABHD4 confirm: ABHD4 inhibitors, retest, confirmation, biochemical, fluorescence polarization, mouse; shares compounds with mABHD4 FP; 1,800 compounds, 55% hits; inhibition, % at 8.92 µM; purified mABHD4, FP-Rh probe fluorescence polarization;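 active means mean inhibition across replicates above the hit cutoff set in the primary screen, cut at about 30% in these data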
# SIAE inh conf: human SIAE inhibitors, retest, confirmation, biochemical, fluorescence polarization, FP-Rh probe, triplicate. shares compounds with SIAE primary. SIAE FP-Rh activity-based probe. inhibition, % at 9.66 µM. 2,300 compounds, 13% hits. AID 1117263, 2014;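 active means mean inhibition of the replicates above the hit cutoff set in the primary screen, cut at about 17% in these data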;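 further: inhibitors lower polarization as more probe stays unbound to SIAE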
# Hits are given with their value; 0 = inactive; - = no result shown; + = active, no number. Unless noted, no stated cut-off is given here; in the data, active means inhibition above about 19%; inactive means the rest.
SMILES,SIAE primary,mABHD4 FP,TCR-CD3 inh,HTRA1 inhibitor,PRMT1 inh,BSA TAMRA ctr,TCR-CD3 inh conf,PRMT1 confirm,SIAE inh conf,others
CC(=O)C1(C(=O)NC2CCCC2)CC(c2ccccn2)=NO1 (stereo not given),0,0,-,-,0,-,-,-,-,
Cc1c(CCOC(=O)c2ccc(Cl)cc2Cl)sc[n+]1CC(=O)c1ccc(Br)cc1,0,0,0,0,0,-,-,-,-,
Cc1nn(C)c(C)c1N1C(=O)c2cccc3c(N)ccc(c23)C1=O,28.1,42.9,48.7,0,180.2,56.5,46.8,-,20.6,ABHD4 confirm=38.5
COc1ccccc1CCC(=O)Nc1ccc(S(=O)(=O)Nc2ncccn2)cc1,0,0,0,0,0,-,-,-,-,
Cc1ccc(N(C)c2nc(N)nc(N)c2N=O)cc1,52.1,84.8,197.4,-,173.0,+,198.2,-,95.2,
CCN(CC)C(=O)C(=O)c1cccn1-c1cccc(OC)c1C#N,0,0,0,0,0,-,-,-,-,
Cc1cc(-c2csc(NC(=O)C3=COCCO3)n2)c(C)n1C,26.3,0,21.9,0,0,0,0,-,0,
Nc1cc2nc3ccccc3oc-2cc1=O,20.1,46.7,22.8,0,24.4,0,0,-,0,ABHD4 confirm=0
O=c1c2c([N+](=O)[O-])cc([N+](=O)[O-])cc2sn1Cc1ccccc1,25,32,0,0,96,-,-,97,20,ABHD4 confirm=0
CN(C)C(=O)c1cccc(-c2cnc3c(NC=O)cc(-c4ccccc4N(C)C)cn23)c1,29.2,74.1,42.3,-,137.3,0,0,29.1,0,ABHD4 confirm=70.7
COc1ccccc1C(=O)NNC(=O)c1ccc2ccccc2c1O,19.9,0,31.6,0,0,0,37.8,-,0,
Nc1cnccc1C(=O)O,20.0,85.5,64.7,0,70.9,32.7,25.2,0,0,ABHD4 confirm=0
C=CCSC1=N/C(=C\c2cc(OCC)c(OC(C)=O)c([N+](=O)[O-])c2)C(=O)S1,0,37,0,0,28,-,-,0,-,ABHD4 confirm=85
COC(=O)CCC/C=C1/SCC(NC(=O)c2ccccc2)C1O (stereo not given),0,0,0,0,0,-,-,-,-,
COc1ccc2c(c1)CCC1=C2NC(=S)NC1c1ccc(N(C)C)cc1 (stereo not given),0,0,0,0,0,-,-,-,-,
CN(CCC#N)C(=O)COC(=O)c1c2c(nc3ccccc13)/C(=C\c1ccco1)CC2,18.7,44.9,33.5,0,31.5,0,34.0,0,0,ABHD4 confirm=0
Cn1c(=O)c2c(-c3ccccc3)n(-c3ccc(N)cc3)cc2n(C)c1=O,22.1,57.5,29.0,-,0,0,0,-,0,ABHD4 confirm=0
CC(=O)OCCN(C)c1cc(SC(C)C)c2nonc2c1[N+](=O)[O-],0,0,0,0,0,-,-,-,-,
O=C(NNC(=O)c1ccc2ccccc2c1O)Nc1ccc(F)cc1,25.8,0,32.0,0,0,0,29.4,-,0,
O=C(NCc1ccccc1)c1ccc2c(=O)[nH]c3c(C(=O)NCC4CCCO4)sc(=S)n3c2c1 (stereo not given),0,0,0,0,0,-,-,-,-,
COc1cccc(OCC(=O)NNC(=O)c2ccc3ccccc3c2O)c1,18.9,0,44.1,0,0,0,39.4,-,0,
Cc1ccc(C(=O)N2CCN(S(=O)(=O)c3ccccc3[N+](=O)[O-])CC2)o1,0,0,0,0,0,-,-,-,-,
Cc1cc2ccccc2n1CCNC(=O)c1ccc(S(=O)(=O)N2CCCCC2)cc1,37.4,57.8,62.5,0,0,0,0,-,0,ABHD4 confirm=192.9
CCC(CNc1cc(OC)cc2cccnc12)NC1CCCCC1 (stereo not given),47.7,88.8,126.1,0,32.2,0,0,-,0,ABHD4 confirm=0
CN(C)c1ccc(C=Cc2nccc3ccccc23)cc1,130.9,111.5,157.2,-,139.4,144.8,87.9,60.6,20.4,ABHD4 confirm=84.8
SMILES,SIAE primary,mABHD4 FP,TCR-CD3 inh,HTRA1 inhibitor,PRMT1 inh,BSA TAMRA ctr,TCR-CD3 inh conf,PRMT1 confirm,SIAE inh conf,others
O=C(Nc1nnc([C@@H]2C[C@H](O)[C@@H](CO)O2)s1)c1cccc(Oc2ccccc2)c1,0,0,0,-,0,-,-,-,-,
S=C(NCc1ccco1)Nc1ccc(Br)cn1,0,0,0,0,0,-,-,-,-,
CCOC(=O)c1c(C)[nH]c(C(=O)COC(=O)c2cnccn2)c1C,20.1,0,38.2,0,0,0,0,-,0,
COc1ccc(-n2c(SCC(=O)NCC3CCCO3)nc3ccccc3c2=O)cc1Cl (stereo not given),0,0,0,0,0,-,-,-,-,
COc1ccccc1NC(=O)Nc1nc(C(N)Cc2ccc(C(F)(F)F)cc2)cs1 (stereo not given),0,0,0,-,0,-,-,-,-,
CC1(C)CC(=O)C2=C(C1)OC(N)=C(C#N)[C@@H]2c1ccccc1[N+](=O)[O-],0,0,0,0,44,-,-,0,-,
CC(=O)[C@@]1(O)Cc2c(O)c3c(c(O)c2[C@H](O[C@H]2C[C@H](N)[C@H](O)[C@H](C)O2)C1)C(=O)c1ccccc1C3=O,81.3,101.2,175.5,-,169.5,+,166.9,153.1,81.4,
CCN(CC)S(=O)(=O)c1cccc(C(=O)N/N=C/c2ccc(O)c(O)c2O)c1,34.2,42.4,30.7,0,26.8,0,29.3,-,0,ABHD4 confirm=52.3
CC(=O)c1c(C)[nH]c(C(=O)OCC(=O)NCc2ccc(Cl)cc2)c1C,23.8,0,22.8,0,168.2,0,0,0,0,
CCC(C)(C)n1nnnc1CN(Cc1ccco1)Cc1cc2cc3c(cc2[nH]c1=O)OCO3,-,-,-,0,-,-,-,-,-,
COP(=O)(CC(=O)OC(C)(C)C)C(CC(C)C)NC(=O)OCc1ccccc1 (stereo not given),0,0,-,-,0,-,-,-,-,
S=c1[nH]nc(-c2n[nH]c3c2CCC3)n1N=Cc1cccs1,0,0,-,-,0,-,-,-,-,
COC(=O)c1ccc(NCc2c(O)ccc(O)c2Br)cc1Cl,0,31,0,0,82,-,-,0,-,ABHD4 confirm=37
O=C1CC(N2CCN(c3ccc(F)cc3)CC2)C(=O)N1Cc1cccs1 (stereo not given),0,0,0,0,0,-,-,-,-,
CCCCNc1ccc2c3c(cccc13)C(=O)N(CCCC)C2=O,19,52,0,0,155,-,-,133,18,ABHD4 confirm=68
CC(C)c1ccc(/C=C2\SC(N3CCOCC3)=NC2=O)cc1,0,0,0,0,0,-,-,-,-,
